Source: PubChem BioAssay (Broad Institute)
FGF22 binding – binders of recombinant human FGF22 by thermal shift. SYPRO orange fluorescence; percent of sucrose octasulfate shift, DMSO zero. activity (Tm shift, normalised), % at 9.99 µM. hit rate 1.5% among 340,000;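 active = mean Tm shift, scaled 0 neutral to 100 positive control, at about 1.3% or above, every replicate too, limit read from the data; inconclusive = no clear call, values can overlap the other calls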
Target sequence (Q9HCT0 whole entry, looked up): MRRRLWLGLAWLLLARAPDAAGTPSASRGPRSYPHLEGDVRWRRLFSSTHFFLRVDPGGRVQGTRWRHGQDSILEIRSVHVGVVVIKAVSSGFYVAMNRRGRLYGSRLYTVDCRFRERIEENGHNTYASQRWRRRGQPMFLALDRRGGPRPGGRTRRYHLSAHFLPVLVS
HIV Env fusion – HIV envelope-mediated fusion inhibition | HeLa-JRFL Env/CEM21 cell fusion, luciferase | inhibition, % at 12.3 µM | hit rate 1.1% among 360,000 | AID 651610;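 active = mean replicate inhibition score of at least 50 and every replicate individually at or above 50; inconclusive = only one of the two criteria met; inactive = mean below 50 and not all replicates reaching 50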;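 note: 0% = plate neutral controls and 100% = maraviroc near 300 nM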
PGC1a acetyl inh – lowers PGC1a acetylation signal in U2OS cells; hit rate 0.17% among 350,000; AlphaScreen anti-acetyl-lysine; with virally co-expressed GCN5 acetyltransferase; inhibition, % at 15.6 µM;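 active = every replicate shows inhibition of at least 40%; inconclusive = mean inhibition at least 40% but some replicate below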;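 note: 0% = neutral control wells and 100% = positive control wells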
EWS-Fli inh – EWS/Fli transcriptional activity inhibition | A673 NR0B1-luciferase reporter, viability-normalised | inhibition, % at 12.6 µM | hit rate 0.67% among 350,000 | AID 651661;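 active = mean inhibition of at least 50% after viability correction, with every replicate also passing that limit; inconclusive = mean reaches 50% but only one of two replicates passes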;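 note: firefly luciferase signal divided by Alamar Blue viability fluorescence both relative to DMSO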
PAX8 reporter – inhibitors of PAX8 transcriptional activity in RMG-I cells | RMG-I TPO-luciferase reporter, SteadyGlo, 24 h | inhibition, % at 12.6 µM | hit rate 1.2% among 360,000;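 active = mean replicate inhibition at least 60% with every replicate also reaching 60%; inconclusive = only one of the two criteria is met; inactive = mean below 60% and not all replicates reaching 60%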;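 note: luciferase light reporting Pax8 driven TPO promoter activity; plate controls were median of neutral control wells for no effect and mitoxantrone controls for full effect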
FN deposit inh – fibronectin deposition inhibition. AH1F fibroblasts, Alexa488-fibronectin deposition fluorescence, overnight. inhibition, % at 12.6 µM. hit rate 0.086% among 350,000. AID 743247;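 active = mean inhibition across replicates of 30% or more, regardless of how many single replicates reach that level; inconclusive = mean under 30% yet at least half of replicates reach 30%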;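 note: positive control wells lacked labelled fibronectin entirely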
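Material – AH1F fibroblast monolayer, labelled fibronectin deposition · Reagent – labelled fibronectin 24 nM · Timing – 1 h adhesion, overnight exposure · Measured by – fluorescence at 485 nm excitation, 525 nm emission · Read-out – inhibition of fibronectin deposition signal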
The depositor's hits bear a star; i = inactive; ? = inconclusive; . = not tested or not shown; [ ] = remark or other dose. A selection: hits, their analogues and other compounds. The true share with any hit is near 3.1%.

SMILES | FGF22 binding | HIV Env fusion | PGC1a acetyl inh | EWS-Fli inh | PAX8 reporter | FN deposit inh
O=C(Cc1ccccc1)N1CC2(C1)[C@@H](c1ccccc1)[C@@H](CO)N2Cc1cccc(F)c1 | -0.1 | . | 2.9 | 2.1 | 14.8 | .
O=c1[nH]c2ccccc2n1C1CCN(C(c2ccnc3ccccc23)c2nnnn2-c2ccc3c(c2)OCCO3)CC1 (centres undefined) | 0.1 | 21.0 | 5.2 | 1.0 | 76.5* | 16.4
COC(=O)[C@@H]1[C@@H](CO)[C@@H]2Cn3c(ccc(C4=CCCCC4)c3=O)[C@H]1N2Cc1ccccc1OC | . | . | . | -2.9 | 7.0 | .
O=C(Cc1ccncc1)N1CCCCN2[C@H](C1)[C@H](c1ccc(C#Cc3ccccc3F)cc1)[C@@H]2CO | -0.2 | . | -4.3 | 13.8 | 77.1* | 3.6
CCOC(=O)C(NC(=O)C(Cc1ccc(N(CCCl)CCCl)cc1)NC(C)=O)C(C)C (centres undefined) | 0.9 | -26.1 | -0.7 | 5.9 | 2.5 | .
CC(=O)OC[C@]12CCC(C)=C[C@H]1O[C@@H]1[C@H](O)[C@@H](OC(C)=O)[C@@]2(C)[C@]12CO2 | -0.1 | . | 85.5* | 55.5* | . | .
COC(=O)C(Cc1ccc(N(CCCl)CCCl)cc1)N=Cc1ccccc1O (centres undefined) | 0.0 | 50.9 | . | 66.9* | 97.0* | -4.3
C1=C(c2c[nH]c3ccccc23)CCN(Cc2ccccc2)C1 | 0.3 | 6.9 | . | 25.7 | 64.2* | 13.6
COc1ccc(OC(=O)N(C)C[C@H]2OCc3ccccc3-c3c(n(C)c4ccccc34)C(=O)N([C@@H](C)CO)C[C@H]2C)cc1 | -0.8 | . | -61.8 | 17.0 | 6.4 | -6.6
O=C1NC(=O)N(Cc2ccccc2)C(=O)/C1=C/C=C/c1ccco1 | -0.5 | i | . | 64.7* | 27.4 | 0.9
NC(=S)c1cn(C2OC(CO)C(O)C2O)c2ncnc(N)c12 (centres undefined) | -0.1 | 90.1* | . | 49.2 | 107.8* | 21.9
O=C(Cc1cccnc1)N1CCCCN2[C@H](C1)[C@@H](c1ccc(C#CC3CC3)cc1)[C@@H]2CO | -0.4 | . | 2.1 | -11.4 | -35.8 | .
COc1ccc(-[n+]2c(-c3ccccc3)cc(-c3ccccc3)cc2-c2ccccc2)cc1 | 0.4 | -4.9 | . | 49.3 | 92.5* | 8.3
Cc1cccc(N=C2c3cc([N+](=O)[O-])ccc3-c3c2cc([N+](=O)[O-])cc3[N+](=O)[O-])c1 | -0.1 | ? | -4.9 | 31.2 | 65.9* | 6.0
Cc1[nH]c2ccc(OC(F)(F)F)cc2c1CCNCc1ccc(Cl)cc1 | 0.1 | 92.6* | -3.2 | 11.8 | 29.6 | 29.7
Fc1ccc(CNCCc2c[nH]c3ccccc23)cc1 | 0.1 | -14.1 | -13.9 | 5.9 | -6.7 | 7.6
COc1ccc(C#Cc2ccc([C@@H]3[C@@H](CO)N4CCCCN(C(=O)Cc5ccccc5)C[C@@H]34)cc2)cc1 | -0.8 | . | 3.9 | 7.6 | 12.9 | .
O=C(Cc1ccccc1)N1CCCCN2[C@H](C1)[C@H](c1ccc(C#Cc3ccccc3)cc1)[C@@H]2CO | -0.4 | . | 6.0 | . | 25.9 | .
CN(Cc1cccc(-c2cccnc2)c1)C(=O)Oc1ccc([N+](=O)[O-])cc1 | -0.4 | 134.2* | . | -12.9 | -15.0 | .
COc1ccc(-n2nnnc2C(CCc2ccccc2)N2CCC(n3c(=O)[nH]c4ccccc43)CC2)cc1 (centres undefined) | 0.4 | 13.7 | 55.0* | 4.3 | 104.4* | .
COC(=O)[C@H]1[C@H](CO)[C@H]2Cn3c(ccc(/C=C/c4ccccc4)c3=O)[C@@H]1N2C(=O)C1CCC1 | -0.2 | . | . | -7.7 | . | .
COC(=O)C12OCC34C(CC5C(C)=C(O)C(=O)CC5(C)C3C(O)C1O)OC(=O)C(OC(=O)/C=C(\C)C(C)C)C24 (centres undefined) | 0.0 | 84.3* | 86.2* | 46.4 | 95.9* | 13.0
O=C(Cc1ccccc1)N1CCCCN2[C@@H](CO)[C@H](c3ccc(-c4ccccc4)cc3)[C@@H]2C1 | -0.3 | . | -4.9 | . | -16.8 | .
COc1ccc(CCNC2(C#N)CCCCC2)cc1OC | -0.2 | -45.2 | 83.6* | 4.0 | -2.3 | -1.0
Cc1cccc(C)c1-n1nnnc1C(CCc1ccccc1)N1CCC(n2c(=O)[nH]c3ccccc32)CC1 (centres undefined) | 0.0 | 27.4 | -10.9 | 36.9 | -18.0 | 5.6
CC=Cc1ccc2n(c1=O)C[C@@H]1[C@@H](CO)[C@H](C(=O)N(C)C)[C@H]2N1C (mixture of isomers) | 0.0 | . | . | -5.7 | . | .
